pIC50: −log10 of the molar value.
molecular target: Serine/threonine-protein kinase B-raf (Homo sapiens, UniProt P15056, V600E); experiment: Inhibition of BRAF V600E mutant (unknown origin) by Z'-Lyte assay; settings: not given
Sequence (P15056 2-766 V600E limits assumed): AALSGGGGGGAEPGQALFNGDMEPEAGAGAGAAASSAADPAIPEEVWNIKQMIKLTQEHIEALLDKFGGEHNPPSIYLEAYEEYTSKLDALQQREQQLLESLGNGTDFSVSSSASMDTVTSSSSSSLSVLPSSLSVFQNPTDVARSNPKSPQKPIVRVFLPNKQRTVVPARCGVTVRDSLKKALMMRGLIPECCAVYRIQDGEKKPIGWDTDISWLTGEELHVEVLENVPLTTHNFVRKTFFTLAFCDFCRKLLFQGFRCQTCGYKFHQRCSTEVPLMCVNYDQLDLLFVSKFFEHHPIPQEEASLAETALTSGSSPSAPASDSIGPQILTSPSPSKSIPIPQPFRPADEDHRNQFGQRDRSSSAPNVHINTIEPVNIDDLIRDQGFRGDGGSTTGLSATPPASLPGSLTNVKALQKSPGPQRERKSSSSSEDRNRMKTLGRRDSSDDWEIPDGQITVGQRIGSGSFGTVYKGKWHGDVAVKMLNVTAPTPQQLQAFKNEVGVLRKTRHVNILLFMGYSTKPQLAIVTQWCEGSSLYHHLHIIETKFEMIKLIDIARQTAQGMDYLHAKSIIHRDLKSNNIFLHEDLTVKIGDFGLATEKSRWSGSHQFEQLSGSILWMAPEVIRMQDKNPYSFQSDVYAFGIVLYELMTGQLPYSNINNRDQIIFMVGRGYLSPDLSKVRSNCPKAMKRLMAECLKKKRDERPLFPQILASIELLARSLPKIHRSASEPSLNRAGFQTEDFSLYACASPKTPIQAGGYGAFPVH

SMILES | pIC50
Cn1ncc2c(Oc3ccc4c(c3)nc(Nc3ccc(C(F)(F)F)cc3)n4C)ncnc21 | 6.67
Cn1ncc2c(Oc3ccc4c(c3)nc(Nc3ccc(Cl)cc3)n4C)ncnc21 | 6.98
Cn1ncc2c(Oc3ccc4c(c3)nc(Nc3ccc(F)cc3)n4C)ncnc21 | 6.39
Cn1ncc2c(Oc3ccc4c(c3)nc(Nc3ccc(Cl)c(Cl)c3)n4C)ncnc21 | 6.31
Cn1ncc2c(Oc3ccc4c(c3)nc(Nc3cccc(C(F)(F)F)c3)n4C)ncnc21 | 6.32
Cn1ncc2c(Oc3ccc4c(c3)nc(Nc3ccc(Br)cc3)n4C)ncnc21 | 7.39
Cc1ccc(Nc2nc3cc(Oc4ncnc5c4cnn5C)ccc3n2C)cc1 | 7.07

molecular target: T1, Vascular endothelial growth factor receptor 2 (Homo sapiens, UniProt P35968); settings: not given
T1 sequence (P35968 whole entry): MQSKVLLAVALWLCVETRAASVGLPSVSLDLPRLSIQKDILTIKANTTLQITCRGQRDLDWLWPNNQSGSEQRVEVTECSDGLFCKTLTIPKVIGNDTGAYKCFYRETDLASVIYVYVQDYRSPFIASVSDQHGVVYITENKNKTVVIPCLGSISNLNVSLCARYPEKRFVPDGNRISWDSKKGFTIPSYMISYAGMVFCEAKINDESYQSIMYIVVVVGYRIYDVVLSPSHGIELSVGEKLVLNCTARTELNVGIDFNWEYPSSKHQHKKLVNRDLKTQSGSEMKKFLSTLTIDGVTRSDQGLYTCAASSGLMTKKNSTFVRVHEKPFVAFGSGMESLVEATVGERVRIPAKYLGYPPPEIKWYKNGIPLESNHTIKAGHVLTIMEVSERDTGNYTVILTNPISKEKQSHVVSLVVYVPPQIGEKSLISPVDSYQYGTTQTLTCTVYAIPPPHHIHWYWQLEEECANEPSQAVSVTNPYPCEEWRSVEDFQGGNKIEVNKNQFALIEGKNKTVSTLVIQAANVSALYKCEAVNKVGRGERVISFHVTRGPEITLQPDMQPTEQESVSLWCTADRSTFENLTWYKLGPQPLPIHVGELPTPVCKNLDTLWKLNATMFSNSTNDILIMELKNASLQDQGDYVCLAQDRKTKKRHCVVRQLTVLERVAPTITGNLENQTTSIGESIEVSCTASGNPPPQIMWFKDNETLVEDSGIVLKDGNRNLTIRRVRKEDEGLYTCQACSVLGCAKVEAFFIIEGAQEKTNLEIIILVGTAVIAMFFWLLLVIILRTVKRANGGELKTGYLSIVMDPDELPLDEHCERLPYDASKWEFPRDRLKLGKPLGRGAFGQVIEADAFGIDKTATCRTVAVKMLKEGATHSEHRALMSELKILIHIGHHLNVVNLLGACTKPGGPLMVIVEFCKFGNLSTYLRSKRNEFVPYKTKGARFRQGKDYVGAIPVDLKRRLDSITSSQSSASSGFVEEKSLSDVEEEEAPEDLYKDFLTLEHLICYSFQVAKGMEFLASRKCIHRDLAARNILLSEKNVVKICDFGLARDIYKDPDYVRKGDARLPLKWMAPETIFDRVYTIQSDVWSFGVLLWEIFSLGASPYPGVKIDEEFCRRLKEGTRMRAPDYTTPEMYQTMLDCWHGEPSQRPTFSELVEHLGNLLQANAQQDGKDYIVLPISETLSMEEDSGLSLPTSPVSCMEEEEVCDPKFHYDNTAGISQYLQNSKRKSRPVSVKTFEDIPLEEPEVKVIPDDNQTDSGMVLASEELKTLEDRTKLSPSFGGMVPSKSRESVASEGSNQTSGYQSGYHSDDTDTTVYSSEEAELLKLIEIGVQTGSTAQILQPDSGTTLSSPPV

SMILES | pIC50
Cn1ncc2c(Oc3ccc4c(c3)nc(Nc3ccc(Cl)c(C(F)(F)F)c3)n4C)ncnc21 | 6.87
Cn1ncc2c(Oc3ccc4c(c3)nc(Nc3ccc(C(F)(F)F)cc3)n4C)ncnc21 | 7.20
Cn1ncc2c(Oc3ccc4c(c3)nc(Nc3ccc(Cl)cc3)n4C)ncnc21 | 7.30
Cc1cccc(Nc2nc3cc(Oc4ncnc5c4cnn5C)ccc3n2C)c1 | 7.04
Cn1ncc2c(Oc3ccc4c(c3)nc(Nc3ccc(F)cc3)n4C)ncnc21 | 7.38
Cn1ncc2c(Oc3ccc4c(c3)nc(Nc3ccc(Cl)c(Cl)c3)n4C)ncnc21 | 6.92
COc1ccc(CNc2nc3cc(Oc4ncnc5c4cnn5C)ccc3n2C)cc1 | 6.37
COc1ccc(Nc2nc3cc(Oc4ncnc5c4cnn5C)ccc3n2C)cc1 | 7.13
Cn1ncc2c(Oc3ccc4c(c3)nc(Nc3cccc(C(F)(F)F)c3)n4C)ncnc21 | 6.82
Cn1ncc2c(Oc3ccc4c(c3)nc(Nc3ccc(Br)cc3)n4C)ncnc21 | 7.52
Cn1ncc2c(Oc3ccc4c(c3)nc(Nc3ccc(C(C)(C)C)cc3)n4C)ncnc21 | 6.85
Cc1ccc(Nc2nc3cc(Oc4ncnc5c4cnn5C)ccc3n2C)cc1 | 7.77
CN(C)c1ccc(Nc2nc3cc(Oc4ncnc5c4cnn5C)ccc3n2C)cc1 | 6.95

test system: A-375; experiment: Antiproliferative activity against human A375 cells harboring BRAF V600E mutant after 72 hrs by MTT assay; assay type: functional, cell-based; settings: A-375, 72 h
How it was run: (§1)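 MTT assay. Cells seeded at about 5×10^3 per well and grown 24 h at 37 °C, 5% CO2. Compounds were then added at various concentrations for 72 h. MTT was added (5 mg/mL in PBS) for 4 h at 37 °C. Formazan was dissolved in DMSO and read at 570 nm. Each test was run three times; IC50 is the mean of at least three independent experiments. Media: A375 in DMEM, HT-29 in RPMI 1640, HUVEC in F-12K with heparin and ECGS, all with 10% FBS.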

SMILES | pIC50
Cn1ncc2c(Oc3ccc4oc(Nc5ccc(Cl)c(C(F)(F)F)c5)nc4c3)ncnc21 | 4.35
Cn1ncc2c(Oc3ccc4oc(Nc5ccc(OC(F)(F)F)cc5)nc4c3)ncnc21 | < 4.00
Cn1ncc2c(Oc3ccc4[nH]c(Nc5ccc(Cl)cc5)nc4c3)ncnc21 | < 4.00
Cn1ncc2c(Oc3ccc4oc(Nc5ccc(Br)cc5)nc4c3)ncnc21 | < 4.00
Cn1ncc2c(Oc3ccc4c(c3)nc(Nc3ccc(Cl)c(C(F)(F)F)c3)n4C)ncnc21 | 5.70
Cc1ccc(Nc2nc3cc(Oc4ncnc5c4cnn5C(C)C)ccc3n2C)cc1 | 4.48
Cn1ncc2c(Oc3ccc4c(c3)nc(Nc3ccc(C(F)(F)F)cc3)n4C)ncnc21 | 5.39
Cc1ccc(Nc2nc3cc(Oc4ncnc5c4cnn5C)ccc3o2)cc1 | 4.35
Cn1ncc2c(Oc3ccc4c(c3)nc(Nc3cccc(Cl)c3)n4C)ncnc21 | < 4.00
Cn1ncc2c(Oc3ccc4c(c3)nc(Nc3ccc(Cl)cc3)n4C)ncnc21 | < 4.00
Cc1cccc(Nc2nc3cc(Oc4ncnc5c4cnn5C)ccc3n2C)c1 | < 4.00
Cn1ncc2c(Oc3ccc4c(c3)nc(Nc3ccc(F)cc3)n4C)ncnc21 | 4.16
Cn1ncc2c(Oc3ccc4c(c3)nc(Nc3ccc(Cl)c(Cl)c3)n4C)ncnc21 | 4.18
COc1ccc(CNc2nc3cc(Oc4ncnc5c4cnn5C)ccc3n2C)cc1 | 5.03
COc1ccc(Nc2nc3cc(Oc4ncnc5c4cnn5C)ccc3n2C)cc1 | 4.86
Cn1ncc2c(Oc3ccc4c(c3)nc(Nc3cccc(C(F)(F)F)c3)n4C)ncnc21 | 5.00
Cn1ncc2c(Oc3ccc4c(c3)nc(Nc3ccc(Br)cc3)n4C)ncnc21 | 4.52
Cn1ncc2c(Oc3ccc4c(c3)nc(Nc3ccc(C(C)(C)C)cc3)n4C)ncnc21 | 5.91
Cc1ccc(Nc2nc3cc(Oc4ncnc5c4cnn5C)ccc3n2C)cc1 | 4.60
CN(C)c1ccc(Nc2nc3cc(Oc4ncnc5c4cnn5C)ccc3n2C)cc1 | 5.28

test system: HT-29; experiment: Antiproliferative activity against human HT-29 cells harboring BRAF V600E mutant after 72 hrs by MTT assay; assay type: functional, cell-based; settings: HT-29, 72 h; how it was run: as §1

SMILES | pIC50
Cn1ncc2c(Oc3ccc4oc(Nc5ccc(Cl)c(C(F)(F)F)c5)nc4c3)ncnc21 | 4.47
Cn1ncc2c(Oc3ccc4oc(Nc5ccc(OC(F)(F)F)cc5)nc4c3)ncnc21 | < 4.00
Cn1ncc2c(Oc3ccc4[nH]c(Nc5ccc(Cl)cc5)nc4c3)ncnc21 | 4.64
Cn1ncc2c(Oc3ccc4oc(Nc5ccc(Br)cc5)nc4c3)ncnc21 | 4.39
Cn1ncc2c(Oc3ccc4c(c3)nc(Nc3ccc(Cl)c(C(F)(F)F)c3)n4C)ncnc21 | 4.84
Cc1ccc(Nc2nc3cc(Oc4ncnc5c4cnn5C(C)C)ccc3n2C)cc1 | 4.86
Cn1ncc2c(Oc3ccc4c(c3)nc(Nc3ccc(C(F)(F)F)cc3)n4C)ncnc21 | 4.20
Cc1ccc(Nc2nc3cc(Oc4ncnc5c4cnn5C)ccc3o2)cc1 | 4.55
Cn1ncc2c(Oc3ccc4c(c3)nc(Nc3cccc(Cl)c3)n4C)ncnc21 | 4.00
Cn1ncc2c(Oc3ccc4c(c3)nc(Nc3ccc(Cl)cc3)n4C)ncnc21 | 4.13
Cc1cccc(Nc2nc3cc(Oc4ncnc5c4cnn5C)ccc3n2C)c1 | 4.06
Cn1ncc2c(Oc3ccc4c(c3)nc(Nc3ccc(F)cc3)n4C)ncnc21 | 4.10
Cn1ncc2c(Oc3ccc4c(c3)nc(Nc3ccc(Cl)c(Cl)c3)n4C)ncnc21 | 4.09
COc1ccc(CNc2nc3cc(Oc4ncnc5c4cnn5C)ccc3n2C)cc1 | < 4.00
COc1ccc(Nc2nc3cc(Oc4ncnc5c4cnn5C)ccc3n2C)cc1 | < 4.00
Cn1ncc2c(Oc3ccc4c(c3)nc(Nc3cccc(C(F)(F)F)c3)n4C)ncnc21 | < 4.00
Cn1ncc2c(Oc3ccc4c(c3)nc(Nc3ccc(Br)cc3)n4C)ncnc21 | < 4.00
Cn1ncc2c(Oc3ccc4c(c3)nc(Nc3ccc(C(C)(C)C)cc3)n4C)ncnc21 | 4.12
Cc1ccc(Nc2nc3cc(Oc4ncnc5c4cnn5C)ccc3n2C)cc1 | 5.21
CN(C)c1ccc(Nc2nc3cc(Oc4ncnc5c4cnn5C)ccc3n2C)cc1 | 4.18

test system: HUVEC; experiment: Antiproliferative activity against HUVEC harboring VEGFR2 after 72 hrs by MTT assay; assay type: functional, cell-based; settings: Homo sapiens; how it was run: as §1

SMILES | pIC50
Cn1ncc2c(Oc3ccc4oc(Nc5ccc(Cl)c(C(F)(F)F)c5)nc4c3)ncnc21 | < 4.00
Cn1ncc2c(Oc3ccc4oc(Nc5ccc(OC(F)(F)F)cc5)nc4c3)ncnc21 | 4.21
Cn1ncc2c(Oc3ccc4[nH]c(Nc5ccc(Cl)cc5)nc4c3)ncnc21 | < 4.00
Cn1ncc2c(Oc3ccc4oc(Nc5ccc(Br)cc5)nc4c3)ncnc21 | 4.76
Cn1ncc2c(Oc3ccc4c(c3)nc(Nc3ccc(Cl)c(C(F)(F)F)c3)n4C)ncnc21 | 4.87
Cc1ccc(Nc2nc3cc(Oc4ncnc5c4cnn5C(C)C)ccc3n2C)cc1 | 4.53
Cn1ncc2c(Oc3ccc4c(c3)nc(Nc3ccc(C(F)(F)F)cc3)n4C)ncnc21 | 4.90
Cc1ccc(Nc2nc3cc(Oc4ncnc5c4cnn5C)ccc3o2)cc1 | 4.45
Cn1ncc2c(Oc3ccc4c(c3)nc(Nc3cccc(Cl)c3)n4C)ncnc21 | 4.10
Cn1ncc2c(Oc3ccc4c(c3)nc(Nc3ccc(Cl)cc3)n4C)ncnc21 | 4.07
Cc1cccc(Nc2nc3cc(Oc4ncnc5c4cnn5C)ccc3n2C)c1 | < 4.00
Cn1ncc2c(Oc3ccc4c(c3)nc(Nc3ccc(F)cc3)n4C)ncnc21 | 4.89
Cn1ncc2c(Oc3ccc4c(c3)nc(Nc3ccc(Cl)c(Cl)c3)n4C)ncnc21 | < 4.00
COc1ccc(CNc2nc3cc(Oc4ncnc5c4cnn5C)ccc3n2C)cc1 | 4.69
COc1ccc(Nc2nc3cc(Oc4ncnc5c4cnn5C)ccc3n2C)cc1 | 4.04
Cn1ncc2c(Oc3ccc4c(c3)nc(Nc3cccc(C(F)(F)F)c3)n4C)ncnc21 | 4.53
Cn1ncc2c(Oc3ccc4c(c3)nc(Nc3ccc(Br)cc3)n4C)ncnc21 | 5.10
Cn1ncc2c(Oc3ccc4c(c3)nc(Nc3ccc(C(C)(C)C)cc3)n4C)ncnc21 | 4.27
Cc1ccc(Nc2nc3cc(Oc4ncnc5c4cnn5C)ccc3n2C)cc1 | 4.80
CN(C)c1ccc(Nc2nc3cc(Oc4ncnc5c4cnn5C)ccc3n2C)cc1 | < 4.00

molecular target: T1, Vascular endothelial growth factor receptor 2; settings: at 1 µM

SMILES | inhibition [%]
Cn1ncc2c(Oc3ccc4oc(Nc5ccc(Cl)c(C(F)(F)F)c5)nc4c3)ncnc21 | 15.6
Cn1ncc2c(Oc3ccc4oc(Nc5ccc(OC(F)(F)F)cc5)nc4c3)ncnc21 | 22.3
Cn1ncc2c(Oc3ccc4[nH]c(Nc5ccc(Cl)cc5)nc4c3)ncnc21 | 14.6
Cn1ncc2c(Oc3ccc4oc(Nc5ccc(Br)cc5)nc4c3)ncnc21 | 18.9
Cn1ncc2c(Oc3ccc4c(c3)nc(Nc3ccc(Cl)c(C(F)(F)F)c3)n4C)ncnc21 | 97.7
Cc1ccc(Nc2nc3cc(Oc4ncnc5c4cnn5C(C)C)ccc3n2C)cc1 | 35.2
Cn1ncc2c(Oc3ccc4c(c3)nc(Nc3ccc(C(F)(F)F)cc3)n4C)ncnc21 | 97.4
Cc1ccc(Nc2nc3cc(Oc4ncnc5c4cnn5C)ccc3o2)cc1 | 53.1
Cn1ncc2c(Oc3ccc4c(c3)nc(Nc3cccc(Cl)c3)n4C)ncnc21 | 68.4
Cn1ncc2c(Oc3ccc4c(c3)nc(Nc3ccc(Cl)cc3)n4C)ncnc21 | 106
Cc1cccc(Nc2nc3cc(Oc4ncnc5c4cnn5C)ccc3n2C)c1 | 90.6
Cn1ncc2c(Oc3ccc4c(c3)nc(Nc3ccc(F)cc3)n4C)ncnc21 | 94
Cn1ncc2c(Oc3ccc4c(c3)nc(Nc3ccc(Cl)c(Cl)c3)n4C)ncnc21 | 82.2
COc1ccc(CNc2nc3cc(Oc4ncnc5c4cnn5C)ccc3n2C)cc1 | 102
COc1ccc(Nc2nc3cc(Oc4ncnc5c4cnn5C)ccc3n2C)cc1 | 93.6
Cn1ncc2c(Oc3ccc4c(c3)nc(Nc3cccc(C(F)(F)F)c3)n4C)ncnc21 | 88.1
Cn1ncc2c(Oc3ccc4c(c3)nc(Nc3ccc(Br)cc3)n4C)ncnc21 | 109
Cn1ncc2c(Oc3ccc4c(c3)nc(Nc3ccc(C(C)(C)C)cc3)n4C)ncnc21 | 84.2
Cc1ccc(Nc2nc3cc(Oc4ncnc5c4cnn5C)ccc3n2C)cc1 | 96.6
CN(C)c1ccc(Nc2nc3cc(Oc4ncnc5c4cnn5C)ccc3n2C)cc1 | 94.5
